Assay: Toxicity liver stage against HepG2, at 10uM
Assay type: cell-based
Design: test concentration 10 uM, cell line HepG2-A16-CD81EGFP
Details: human, HepG2-A16-CD81EGFP cells; read-out: INHIBITION
In short: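 Uninfected HepG2-A16-CD81EGFP cells, 3 × 10^3 per well, 1536-well, plated on prespotted compound at 10 μM final, parasite-free screening media added to match infected plates; puromycin 10 μM positive, DMSO 0.5% negative; run in parallel with 48 h PbLuc assay at 37 °C, 5% CO2; viability by CellTiter-Glo luminescence, normalized to controls.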

Row | Structure (SMILES) | cytotoxicity at 10 µM [%]
1 | Cc1ccc2c(c1)c(C)cc(=O)n2CCC(=O)O | -5.6
2 | Fc1ccc(-c2noc(CN3CCC(c4cc[nH]n4)CC3)n2)cc1 | 18.4
3 | Cc1nn(-c2ccccn2)c(C)c1[C@@H]1C=C[C@@H](NC(=O)CCC(=O)O)C1 | 4.59
4 | Cn1cnnc1SC1CCc2ccccc2NC1=O (centres undefined) | -0.373
5 | COCCCN1C(=O)c2ccc(C(=O)NCCc3c[nH]cn3)cc2C1=O | -3.76
6 | COc1ccc(OC)c(C(O)CN2CCN(c3cccc(C)c3)CC2)c1 (centres undefined) | 6.69
7 | O=C(CCCSc1ccc(NC(=O)C2CC2)nn1)NCC1CCCO1 (centres undefined) | -4.45
8 | CCCS(=O)(=O)N1CCN(c2cc(-n3cccc3)nc(C)n2)CC1 | 6.62
9 | CC(=O)N1CCC(CSCc2ccco2)CC1 | 9.77
10 | O=C(Cc1ccc(F)cc1)NCCNc1cc(N2CCCC2)cnn1 | -3.29
11 | O=C(NCCc1ccccn1)[C@@]12CCO[C@@H]1CCN(c1ncccn1)C2 | 4.26
12 | CS(=O)(=O)NCc1noc2c1CN(C(=O)c1ccsc1)CC2 | 7.86
13 | Cc1noc([C@@H]2CCO[C@@H]3CCN(C(=O)Cc4ccsc4)C[C@@H]32)n1 | 10.4
14 | COCC1CN(Cc2ccoc2)Cc2cn(CC3CCCC3)nc21 (centres undefined) | 4.32
15 | Cn1cnc(S(=O)(=O)N2CCCn3cnc(CN4CCCC4)c3C2)c1 | 1.27
16 | O=C(O)C1CCCN(C(=O)CCn2ccc3c(Br)cccc32)C1 (centres undefined) | 10.9
17 | Cc1cc(C)cc(Nc2nc(C)cc(=O)n2CC(=O)NC(C)C)c1 | -7.3
18 | Cn1ccnc1SCC(=O)NCc1ccc2c(c1)CCC(=O)N2 | 7.66
19 | O=C1CNc2ncnc(Nc3cnn(Cc4ccccc4)c3)c2N1 | 7.38
20 | Cc1nn(C)c2c(N3CCCC3)nc(C3CC3)nc12 | 0.12
21 | NC(=O)c1cccc(-c2cnc(C3CCCNC3)cn2)c1 (centres undefined) | -0.055
22 | CNC(=O)CCc1cc(C)nc(C2CCN(c3cnccn3)CC2)c1 | 1.31

Row | Structure (SMILES) | cytotoxicity at 10 µM [%]
23 | O=C1NC2(CCc3ccccc31)CCN(Cc1cccnc1)C2 (centres undefined) | 0.9
24 | CNC(=O)c1cn[nH]c1C1CCCN1c1nc(C)cc(C)n1 (centres undefined) | 2.81
25 | CCC(=O)N1CCC(c2nc(C)c3c(n2)N(C)CCC3)CC1 | 4.26
26 | CC(C)Oc1cccc(CNC(=O)NC2(CO)CCCC2)c1 | -57.1
27 | CC(C)c1cc(C(=O)N(c2ccc(F)cn2)C2CCOCC2)nn1C | -4.65
28 | COc1ccc(S(=O)(=O)Nc2cccnc2-n2cncn2)c(C)c1 | 3.64
29 | O=C1NCCCCC1NC(=O)N1CCCc2ccccc21 (centres undefined) | -3.49
30 | CCOc1ccc(NC(=O)NCCCN(C)S(C)(=O)=O)cc1C | 2.79
31 | Cc1cccc(C)c1NC(=O)CNC(C)Cc1ccsc1 (centres undefined) | -6.12
32 | CC(C)(C)OC(=O)N1CCC(NC2CC2)CC1 | -5.64
33 | CCN1N=C(C(=O)N2CCCC(c3noc(C)n3)C2)CCC1=O (centres undefined) | -12.9
34 | Cc1oc(-c2ccco2)nc1CC(=O)NCC(C)(C)N(C)C | -13.9
35 | CSC(C)(C)CNC(=O)NC1CCC1 | -7.32
36 | O=C(NC1CCN(c2cccc(OC(F)(F)F)c2)C1=O)C1CCC1 (centres undefined) | -3.11
37 | CCN1CCN(c2ccc(F)cc2C(C)NCc2cscn2)CC1 (centres undefined) | -10.3
38 | CCCc1n[nH]c(C2CN(C(=O)CCn3nc(C)cc3C)CCO2)n1 (centres undefined) | -11.9
39 | Cc1noc(C)c1CNCc1c(C(C)C)nn(C)c1N1CCOCC1 | 4.8
40 | CCC(CC)NC(=O)Cn1cc(C(N)=O)c(-c2ccccc2)n1 | -6.87
41 | Cc1nnc(NCCc2nc3ccc(F)cc3n2C)c(C#N)c1C | -0.744
42 | O=C(CCC1CCCCC1)NS(=O)(=O)CC1CC1 | -9.69
43 | CCCS(=O)(=O)N(C)C(=O)CCc1ccsc1 | 0.321
44 | COc1ccc(NC(=O)C2CC2)cc1OCc1cccnc1 | -50.5

Row | Structure (SMILES) | cytotoxicity at 10 µM [%]
45 | CCNC(=O)CCC(=O)Nc1ccc2nn(C(C)C)cc2c1 | -141
46 | CC(C)C1CCN(C(=O)NCC(=O)N(C)CC(F)(F)F)CC1 | 20.7
47 | CN(C)c1cccc(CNCc2ccc(N3CCOCC3)cc2)c1 | 11.3
48 | COc1ccccc1CCN(C)Cc1nc(N)nc(N(C)C)n1 | 6.96
49 | CC(=O)N1CCN(C(=O)CNc2ccc3ncsc3c2)CC1 | -2.01
50 | CN(CC1CCCC1)C(=O)c1cn(C)nc1-c1cccnc1 | -0.0402
51 | Cc1csc(C2(NCC(O)COc3ccc(F)cc3)CCC2)n1 (centres undefined) | 14.9
52 | C[S+]([O-])c1nncn1CC(=O)c1ccc(Cl)c(Cl)c1 (centres undefined) | -4.34
53 | CCSc1cc(C(=O)NCc2ccccc2O)ccn1 | -3.81
54 | CC(C)NC(=O)N1CCc2nc(C(=O)NCc3ccccc3)sc2CC1 | 4.17
55 | CS(=O)(=O)NCc1nnc2n1CCN(Cc1cccs1)C2 | -1.57
56 | O=C(c1ccoc1)N1CC[C@@H]2O[C@H](COCc3ccccn3)CC[C@@H]21 | 5.48
57 | Cc1cc(CN2CC[C@H]3C[C@H](C)O[C@@H]3C2)no1 | -1.42
58 | COc1ccc(CN2CCCC(N3CCCC3)C2)cc1Cn1cncn1 (centres undefined) | 7.33
59 | Cc1nccn1CCCN1CCC2(CCC(=O)N(CC3CC3)C2)CC1 | 3.12
60 | CCc1nc(CC2CN(c3ncnc4sc(C)c(C)c34)CCO2)no1 (centres undefined) | 11.9
61 | O=C(CCN1CCCC(CO)(CC2CC2)C1)NC1CCCCC1 (centres undefined) | 1.91
62 | Cc1cc(C(=O)NCc2cccnc2N2CCCC(O)C2)[nH]n1 (centres undefined) | 4.52
63 | COC(=O)CNC(=O)C1(N(C)Cc2ccccc2)Cc2ccccc2C1 | 3.82
64 | CN(CCc1ccccc1)C(=O)c1cc(CN2CCC(O)CC2)on1 | -2.92
65 | CN[C@@H](C)C(=O)N(Cc1cccc(C)c1)Cc1ccccc1OC | -39.5
66 | CC(C)C1CN(c2cnccn2)CCC(=O)N1Cc1ccc(F)cc1 (centres undefined) | 3.67

Row | Structure (SMILES) | cytotoxicity at 10 µM [%]
67 | CC(C)c1cc(NCC2(Cn3cccn3)CC2)nc(N)n1 | 3.19
68 | Cc1c[nH]c(C(=O)N2CCC(c3nnc(CN(C)CCO)n3C)CC2)c1 | -3.52
69 | COCc1cc(CN(C)C(=O)CCC(=O)Nc2cc(C)ccc2F)n[nH]1 | -14.5
70 | CCCn1cnnc1CNC1CCSC1 (centres undefined) | -1.1
71 | CC(C)Cn1c(=O)n(CCn2cc(Cl)cn2)c2cc(C(=O)O)cnc21 | 3.72
72 | CCc1oc(C(=O)NCCc2nc(C(=O)O)cs2)cc1CN1CCCC1 | 19.3
73 | COCCCC1CCCCN1Cc1cnn(C)c1C1CC1 (centres undefined) | -2.52
74 | Cc1nc2c(c(N(C)Cc3ccccc3-n3cccn3)n1)CCNCC2 | -11.2
75 | CCCNc1ncc(-c2cc(C3CC3)nc(N)c2C#N)cn1 | 8.26
76 | COC(=O)c1cc(OCC2CCC2)cc(C(=O)N[C@@H](C)CO)c1 | -2.18
77 | Cc1cnc(CNC(=O)CCCn2cnc3ccccc3c2=O)cn1 | -7.2
78 | Cc1ccc(-c2ccnc(NC(C)c3n[nH]c(C)n3)n2)c(C)n1 (centres undefined) | 2.83
79 | Cc1nc2ccc(S(=O)(=O)Nc3c(C)nn(CC(=O)O)c3C)cc2s1 | -2.83
80 | CNc1cc(C)nc(N2CCC3(CC2)[C@H](O)C[C@@H]3OC)n1 | -6.72
81 | CCn1cc(CN2CCCN(C3Cc4ccccc4C3)CC2)c(C)n1 | -10.9
82 | O=C(N[C@H]1COC[C@@H]1N1CCCC1)c1csc(-c2cccs2)n1 | 9.71
83 | CC(C)C(NC(=O)Nc1ccccn1)c1cccs1 (centres undefined) | 2.27
84 | COc1ccc(-c2nc(C(=O)NCC3CCOC3)cs2)cc1OC (centres undefined) | 2.39
85 | CCOc1ccnc(N2CCN(C(=O)c3ccncc3)CC2)n1 | -4.6
86 | O=C(CCC1CCCO1)NCc1ccccc1Cn1cncn1 (centres undefined) | -4.05
87 | Cc1noc(C(C)N2CCN(Cc3ccco3)CC2)n1 (centres undefined) | -3.37
88 | O=S(=O)(NCc1ccccc1Cn1cncn1)N1CCCCCC1 | 0.512

Row | Structure (SMILES) | cytotoxicity at 10 µM [%]
89 | Cc1cc(C)c(CNC(=O)N2CCCC2c2ccc(F)cc2)c(=O)[nH]1 (centres undefined) | 1.38
90 | COC(=O)c1cccc(C(=O)NCc2ccc3c(c2)CCCN3C)c1 | -11.7
91 | CN(C)C(CNC(=O)c1cc2c([nH]c1=O)CCCC2=O)c1ccsc1 (centres undefined) | -1.96
92 | Cc1ccccc1-n1ncc(C(=O)N2CCCC2c2cnn(C)c2)c1C (centres undefined) | -4.84
93 | CC(C(=O)N1CCN(c2ccccc2Cl)CC1)n1cncn1 (centres undefined) | 5.17
94 | Cc1n[nH]c(C2CN(C(=O)Cn3ccccc3=O)CCO2)n1 (centres undefined) | 5.75
95 | c1ccc(-c2cnc(CNCC3CCCN3c3cccnn3)o2)cc1 (centres undefined) | 1.56
96 | CC(C)c1cc(C(=O)NCC2CCCN(C(C)C)C2)n(C)n1 (centres undefined) | -1.75
97 | CN(C)CCOC[C@H]1CC[C@H]2[C@H](CCN2C(=O)c2ccoc2)O1 | -81.5
98 | Cn1cc(CN2CCC3(CC2)CCN(C(=O)c2cscn2)CC3)cn1 | -0.937
99 | CCc1ccc(CN2CCC3(CC2)CN(c2cnn(C)c2)C(=O)CO3)o1 | 0.777
100 | O=C(c1ccoc1)N1CCOCC2(CCN(C3CCOCC3)C2)C1 (centres undefined) | -6.11
101 | O=C(C1=CCCC1)N1CCC[C@]2(C[C@@H](OCc3ccccn3)CO2)C1 | 9.79
102 | O=S(=O)(C1CC1)N1CCO[C@@H]2CC(COCc3cccnc3)C[C@H]21 (some centres undefined) | 7.01
103 | CN(C)S(=O)(=O)N1CC[C@]2(C[C@H](Oc3ncccc3F)CO2)C1 | 2.47
104 | COc1ccc(CN2C[C@@H](OCc3ccccn3)[C@H]3COC[C@H]32)cc1 | 3.63
105 | CCN(C)c1ncnc2c1CCN(Cc1ccc(OC)cc1)CC2 | 9.88
106 | NC1(c2nc(C(F)(F)F)cc(=O)[nH]2)CCCCC1 | 11
107 | CCC(=O)N1CCC[C@]2(C(=O)N(C)C)CN(c3ccccn3)C[C@@H]2C1 | 11.5
108 | Cc1noc(C)c1CN1CC[C@@H]2O[C@H](COCC3CC3)CC[C@@H]21 | 5.65
109 | O=C(CC1[C@H]2CN(C(=O)c3cccnc3)C[C@@H]12)Nc1cccnc1 (some centres undefined) | 7.37

From ChEMBL document CHEMBL4513216, “Probing the Open Global Health Chemical Diversity Library for Multistage-Active Starting Points for Next-Generation Antimalarials” (ACS Infect Dis, 2020)
